Results published in ChEMBL document CHEMBL1136156, “A specific anti-Helicobacter pylori agent NE2001: synthesis and its effect on the growth of H. pylori” (2003).
≈ marks a conversion by molar mass, not a printed value.

What was measured:
Type in all cases: functional
[1] = test system: Staphylococcus aureus; assay: Antibacterial activity against Staphylococcus aureus 209P JC was determined
Summary of the method: (§1)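 Agar dilution MIC on Mueller–Hinton agar for reference strains of other species. Compounds were dissolved in DMSO and serially diluted two-fold. Strains were stored at -80 °C before testing. MIC was taken as the minimum concentration completely inhibiting growth.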

[2] = test system: Escherichia coli; assay: Antibacterial activity against Escherichia coli K-12 was determined; summary of the method: as §1
[3] = test system: Helicobacter pylori; assay: Antibacterial activity against Helicobacter pylori ATCC 43504 was determined
Summary of the method: (§2)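 Agar dilution MIC on Columbia agar with 7% defibrinated sheep blood. Compounds were dissolved in DMSO and serially diluted two-fold. Inoculum was grown 24 h at 37 °C in Brucella broth with 5% fetal bovine serum under microaerophilic gas (5% O2, 10% CO2, 85% N2) and adjusted to about 10^8 CFU/mL, then streaked onto ~2 cm squares. Plates were incubated microaerophilically for 3 days at 37 °C. MIC was the lowest concentration giving complete growth inhibition.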

[4] = test system: Morganella morganii; assay: Antibacterial activity against Morganella morganii was determined; summary of the method: as §1
[5] = test system: Staphylococcus epidermidis; assay: Antibacterial activity against Staphylococcus epidermidis was determined; summary of the method: as §1
[6] = test system: Helicobacter pylori; assay: Antibacterial activity against Helicobacter pylori HP0018 was determined
Summary of the method: (§3)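 Agar dilution MIC on Columbia agar with 7% defibrinated sheep blood. Compounds dissolved in DMSO and serially diluted twofold. Inoculum was H. pylori grown 24 h at 37 °C in Brucella broth with 5% fetal bovine serum under microaerophilic gas (5% O2, 10% CO2, 85% N2), adjusted to about 10^8 CFU/mL and streaked by loop. Plates were incubated microaerophilically for 3 days at 37 °C. MIC taken as the lowest concentration giving complete growth inhibition.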

[7] = test system: Helicobacter pylori; assay: Antibacterial activity against Helicobacter pylori HP0019 was determined; summary of the method: as §2
[8] = test system: Helicobacter pylori; assay: Antibacterial activity against Helicobacter pylori HP004 was determined; summary of the method: as §3
[9] = test system: Helicobacter pylori; assay: Antibacterial activity against Helicobacter pylori HP003 was determined; summary of the method: as §2
[10] = test system: Helicobacter pylori; assay: Antibacterial activity against Helicobacter pylori HP020 was determined; summary of the method: as §3
[11] = test system: Helicobacter pylori; assay: Antibacterial activity against Helicobacter pylori HP007 was determined; summary of the method: as §2
[12] = test system: Helicobacter pylori; assay: Antibacterial activity against Helicobacter pylori HP0016 was determined; summary of the method: as §2
[13] = test system: Helicobacter pylori; assay: Antibacterial activity against Helicobacter pylori HP022 was determined; summary of the method: as §2
[14] = test system: Enterococcus faecalis; assay: Antibacterial activity against Enterococcus faecalis was determined; summary of the method: as §1
[15] = test system: Helicobacter pylori; assay: Antibacterial activity against Helicobacter pylori HP021 was determined; summary of the method: as §2
[16] = test system: Klebsiella pneumoniae; assay: Antibacterial activity against Klebsiella pneumoniae was determined; summary of the method: as §1
[17] = test system: Helicobacter pylori; assay: Antibacterial activity against Helicobacter pylori HP008 was determined; summary of the method: as §2
[18] = test system: Helicobacter pylori; assay: Antibacterial activity against Helicobacter pylori HP0017 was determined; summary of the method: as §2
[19] = test system: Helicobacter pylori; assay: Antibacterial activity against Helicobacter pylori HP001 was determined; summary of the method: as §2

Structure (SMILES) | MIC [1] [µg/mL] | MIC [2] [µg/mL] | MIC [3] [µg/mL] | MIC [4] [µg/mL] | MIC [5] [µg/mL] | MIC [6] [µg/mL] | MIC [7] [µg/mL] | MIC [8] [µg/mL] | MIC [9] [µg/mL] | MIC [10] [µg/mL] | MIC [11] [µg/mL] | MIC [12] [µg/mL] | MIC [13] [µg/mL] | MIC [14] [µg/mL] | MIC [15] [µg/mL] | MIC [16] [µg/mL] | MIC [17] [µg/mL] | MIC [18] [µg/mL] | MIC [19] [µg/mL]
Cl.N=C(N)NCc1ccc(C(=O)Oc2ccccc2)cc1 | > 64 | > 64 | 16 |  |  |  |  |  |  |  |  |  |  |  |  |  |  |  | 
O=C(O)c1ccc(-c2ccc(O)cc2)cc1 | > 64 | > 64 | > 64 |  |  |  |  |  |  |  |  |  |  |  |  |  |  |  | 
Cc1ncc([N+](=O)[O-])n1CCO [METRONIDAZOLE] | > 100 | > 100 | 64 (≈ 374 µM) | > 100 | > 100 | 8 (≈ 46.7 µM) | 32 (≈ 187 µM) | 8 (≈ 46.7 µM) | 2 (≈ 11.7 µM) | 128 (≈ 748 µM) | 16 (≈ 93.5 µM) | 32 (≈ 187 µM) | 16 (≈ 93.5 µM) | > 100 | 32 (≈ 187 µM) | > 100 | 32 (≈ 187 µM) | 64 (≈ 374 µM) | 4 (≈ 23.4 µM)
Cc1ccc(COC(=O)c2ccc(-c3ccc(O)cc3)cc2)cc1 | > 64 | > 64 | 8 (≈ 25.1 µM) |  |  |  |  |  |  |  |  |  |  |  |  |  |  |  | 
Cc1ccc(CO)cc1 | > 64 | > 64 | > 64 |  |  |  |  |  |  |  |  |  |  |  |  |  |  |  | 
Cl.N=C(N)NCc1ccc(C(=O)Nc2ccccc2)cc1 | > 64 | > 64 | > 64 |  |  |  |  |  |  |  |  |  |  |  |  |  |  |  | 
Cl.N=C(N)NCc1ccc(C(=O)O)cc1 | > 64 | > 64 | > 64 |  |  |  |  |  |  |  |  |  |  |  |  |  |  |  | 
NCc1ccc(C(=O)O)cc1 [AMINOMETHYLBENZOIC ACID] | > 64 | > 64 | > 64 |  |  |  |  |  |  |  |  |  |  |  |  |  |  |  | 
CC1(C)S[C@@H]2[C@H](NC(=O)[C@H](N)c3ccc(O)cc3)C(=O)N2[C@H]1C(=O)O [AMOXICILLIN] | 0.2 (≈ 0.547 µM) | 1.6 (≈ 4.38 µM) | 0.05 (≈ 0.137 µM) | > 100 | 0.78 (≈ 2.13 µM) | 0.05 (≈ 0.137 µM) | 0.05 (≈ 0.137 µM) | 0.05 (≈ 0.137 µM) | 0.05 (≈ 0.137 µM) | 0.05 (≈ 0.137 µM) | 0.05 (≈ 0.137 µM) | 0.05 (≈ 0.137 µM) | 0.025 (≈ 0.0684 µM) | 0.78 (≈ 2.13 µM) | 0.025 (≈ 0.0684 µM) | 50 (≈ 137 µM) | 0.05 (≈ 0.137 µM) | 0.025 (≈ 0.0684 µM) | 0.025 (≈ 0.0684 µM)
Cc1ccc(COC(=O)c2ccc(-c3ccc(OC(=O)c4ccc(CN=C(N)N)cc4)cc3)cc2)cc1.Cl | > 64 | > 64 | 0.8 | > 64 | > 64 | 0.4 | 1.6 | 0.8 | 0.8 | 0.8 | 0.8 | 0.8 | 0.8 | > 64 | 0.8 | > 64 | 0.8 | 1.6 | 0.4
COC(=O)c1ccc(-c2ccc(O)cc2)cc1 | > 64 | > 64 | > 64 |  |  |  |  |  |  |  |  |  |  |  |  |  |  |  | 
